From paper PMC3355950 (The Journal of Neuroscience, 2012)
Each block holds one compound with its values, some of them ahead of it.

Experiments:
GluN1/GluN2A = GluN1/GluN2A (Rattus norvegicus, UniProt P35439+Q00959); test: Whole-cell voltage-clamp recordings, HEK293 cells, rapid solution exchange; type: cell-based; conditions: 50 μM glutamate
In short: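 HEK293 cells were plated on poly-D-lysine coverslips about 48 h ahead and calcium-phosphate cotransfected with GluN1, GluN2A and GFP (1:1:1). 200 μM D,L-APV and 200 μM 7-chlorokynurenic acid were added after transfection. Whole-cell recording was done about 24 h later at −60 mV and 23°C on lifted cells with piezo-driven theta-glass exchange.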

[1] = system: GluN2B-containing NMDA receptors; conditions: ref Williams, 1993; cited from earlier work
[2] = brief application (10 ms) of 1000 μM glycine, antagonist 0.3 μM

GluN1/GluN2A, sequence (Q00959 23-1464, other chains not shown): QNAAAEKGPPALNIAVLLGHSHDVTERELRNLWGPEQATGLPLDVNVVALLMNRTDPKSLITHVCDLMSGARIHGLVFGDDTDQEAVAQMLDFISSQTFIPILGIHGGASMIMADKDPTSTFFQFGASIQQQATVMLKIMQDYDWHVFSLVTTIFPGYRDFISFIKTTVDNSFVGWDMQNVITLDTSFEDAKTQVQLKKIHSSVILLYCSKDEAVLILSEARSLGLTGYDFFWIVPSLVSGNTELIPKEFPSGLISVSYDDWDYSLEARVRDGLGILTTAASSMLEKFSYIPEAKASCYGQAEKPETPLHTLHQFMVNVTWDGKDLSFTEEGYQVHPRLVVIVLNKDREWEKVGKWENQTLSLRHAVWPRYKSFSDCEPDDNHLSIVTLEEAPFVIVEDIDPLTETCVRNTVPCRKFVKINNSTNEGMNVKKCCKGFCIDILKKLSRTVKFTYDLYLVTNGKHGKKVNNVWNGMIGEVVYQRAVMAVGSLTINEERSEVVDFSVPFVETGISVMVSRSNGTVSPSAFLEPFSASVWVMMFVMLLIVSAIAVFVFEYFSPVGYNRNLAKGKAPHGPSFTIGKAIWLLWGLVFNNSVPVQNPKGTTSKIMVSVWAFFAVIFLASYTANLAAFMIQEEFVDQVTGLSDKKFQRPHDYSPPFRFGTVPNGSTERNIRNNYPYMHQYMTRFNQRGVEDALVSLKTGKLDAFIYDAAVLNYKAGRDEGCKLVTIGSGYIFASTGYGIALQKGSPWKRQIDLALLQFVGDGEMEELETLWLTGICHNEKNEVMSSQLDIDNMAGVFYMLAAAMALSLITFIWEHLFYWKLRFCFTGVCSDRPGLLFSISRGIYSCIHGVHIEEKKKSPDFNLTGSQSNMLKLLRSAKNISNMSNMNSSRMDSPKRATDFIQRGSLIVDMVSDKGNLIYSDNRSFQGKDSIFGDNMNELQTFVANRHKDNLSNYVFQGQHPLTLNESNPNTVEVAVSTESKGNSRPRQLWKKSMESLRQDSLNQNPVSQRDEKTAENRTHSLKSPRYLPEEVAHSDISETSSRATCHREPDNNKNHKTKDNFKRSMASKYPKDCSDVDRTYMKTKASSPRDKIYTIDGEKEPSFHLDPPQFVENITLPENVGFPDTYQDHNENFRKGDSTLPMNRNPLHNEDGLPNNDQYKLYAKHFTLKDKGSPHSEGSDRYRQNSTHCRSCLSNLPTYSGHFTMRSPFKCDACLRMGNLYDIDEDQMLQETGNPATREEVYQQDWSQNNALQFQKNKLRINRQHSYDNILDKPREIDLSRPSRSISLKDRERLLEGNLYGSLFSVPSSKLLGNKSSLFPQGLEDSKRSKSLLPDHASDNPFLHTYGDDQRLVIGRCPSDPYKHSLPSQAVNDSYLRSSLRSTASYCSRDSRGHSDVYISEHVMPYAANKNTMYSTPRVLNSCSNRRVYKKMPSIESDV

- % fast (GluN1/GluN2A; [2]): 34 ± 6%
- τfast (GluN1/GluN2A; [2]): 46 ± 7 ms
- τslow (GluN1/GluN2A; [2]): 158 ± 10 ms
- deactivation time constant, mono-exponential fit (τslow) (GluN1/GluN2A; long application (5 seconds) of 1000 μM glycine, antagonist 0.3 μM): 128 ± 14 ms
SMILES: O=C(O)c1cc(O)c2ccc(Cl)cc2n1 [7CKA, 7-chlorokynurenic acid]

SMILES: O=C(O)c1cc(O)c2c(Cl)cc(Cl)cc2n1 [DCKA, 7,5-dichlorokynurenic acid]
- Peak response to a brief glycine application (GluN1/GluN2A; 0.3 μM, 1 mM glycine 10 ms): 43 ± 13 % of control
- Effect on deactivation time course (GluN1/GluN2A; 0.3 μM, brief (10 ms) or long (5 seconds) 1 mM glycine): did not alter the deactivation time course

SMILES: CC(C(O)c1ccc(O)cc1)N1CCC(Cc2ccccc2)CC1 (stereo not shown) [ifenprodil]
- selectivity for GluN2B-containing NMDA receptors [1]: over 500 fold
